# Laboratory results published in ChEMBL document CHEMBL4513216, “Probing the Open Global Health Chemical Diversity Library for Multistage-Active Starting Points for Next-Generation Antimalarials” (ACS Infect Dis, 2020).
# Assay: Toxicity liver stage against HepG2, at 10uM
# Assay type: cell-based
# Parameters: test concentration 10 uM, cell line HepG2-A16-CD81EGFP
# Details: human, HepG2-A16-CD81EGFP cells; read-out: INHIBITION
# Procedure, shortened: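 Uninfected HepG2-A16-CD81EGFP cells, 3 × 10^3 per well, 1536-well, plated on prespotted compound at 10 μM final, parasite-free screening media added to match infected plates; puromycin 10 μM positive, DMSO 0.5% negative; run in parallel with 48 h PbLuc assay at 37 °C, 5% CO2; viability by CellTiter-Glo luminescence, normalized to controls.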
row,Compound,cytotoxicity at 10 µM [%]
1,COc1cccc2c1OCC(C(=O)NCc1nc3c(s1)CCCC3)C2 (stereo unspecified),-43.3
2,O=c1ccc2c([nH]1)CCN(S(=O)(=O)c1ccc3c(c1)CCCC3)C2,-4.63
3,Cc1cnc(C(=O)NCC2Cc3ccccc3O2)cn1 (stereo unspecified),-0.71
4,CN(c1ccc(C(C)(C)C)cc1)S(=O)(=O)c1cc(C(=O)O)cs1,-6.19
5,Cc1ccc(Cl)cc1NC(=O)C1CC(=O)N(Cc2ccccn2)C1 (stereo unspecified),4.67
6,COc1cccc2c1OCC(NCc1cnn(-c3ccccc3)c1)C2 (stereo unspecified),-0.517
7,O=C(NCCc1ccccn1)Nc1cc(C(F)(F)F)c[nH]c1=O,-6.78
8,c1ccc(O[C@@H]2CC[C@H]3[C@H]2OCCN3CC2CCOCC2)nc1,-1.02
9,CN1CCC(CCNC(=O)c2ccc(N(C)S(C)(=O)=O)cc2Cl)CC1,-10.1
10,COCCOC(=O)N1CCn2nc(CN(C)Cc3nccs3)cc2C1,1.32
11,COCCNC(=O)[C@H]1C[C@H]2OCC[C@H]2N(Cc2ccoc2)C1,-75.7
12,COCCN1CC(C(=O)N(C)Cc2csc(C)n2)CC1=O (stereo unspecified),12.5
13,Cc1nnc([C@H]2C[C@H]3OCC[C@H]3N(S(=O)(=O)C3CC3)C2)o1,-4.11
14,CC1CCN(C(=O)CSc2nc3c(cnn3CCO)c(=O)[nH]2)CC1,7.98
15,Cc1cccc(C(=O)N2C[C@@H]3COC[C@@H](CC(=O)N4CCCC4)[C@@H]3C2)n1,-120
16,COCc1cnc2n1CCN(C(=O)c1ocnc1C)C2C (stereo unspecified),-1.91
17,O=c1[nH]c2c(c(=O)n1C1CCCCC1)CCC2Nc1ccccn1 (stereo unspecified),-8.02
18,O=S(=O)(c1ccccc1)N1CCC2(CCCN2Cc2cccc(F)c2)C1 (stereo unspecified),-68.4
19,CC(=O)N1CCC(C(=O)NC(C)c2cccc(OC(F)F)c2)CC1 (stereo unspecified),-8.2
20,CCOc1cccc(C(C(=O)O)N(C)Cc2cc(C)no2)c1 (stereo unspecified),4.64
21,Cn1cnc2c1C(COCC1CC1)CN(C(=O)c1cscn1)C2 (stereo unspecified),0.922

row,Compound,cytotoxicity at 10 µM [%]
1,Cc1cc(NC(=O)CN2CCn3c(nnc3C3CC3)C2)on1,-9.92
2,CCc1nnc(NC(=O)Cc2c(C)nc(C)[nH]c2=O)s1,-14.4
3,CO[C@@H]1CCN(S(=O)(=O)c2cn(C)cn2)[C@H]1Cc1ccncc1,4.05
4,O=C(C(O)c1ccccc1Cl)N1CCCN(Cc2cccnc2)CC1 (stereo unspecified),5.5
5,CNC(=O)C1CCN(c2ncc3c(n2)CCN3c2ccccc2)C1 (stereo unspecified),-10.1
6,CC(=O)N1CCCC(c2ccc(CO)c(-c3c(C)noc3C)n2)C1 (stereo unspecified),-4.09
7,Cn1nc(CNS(=O)(=O)Cc2ccccc2F)c2c1CCCC2,-0.0785
8,COC1CCN(c2ccc(F)cc2CN(C)C(=O)c2cc[nH]n2)CC1,-4.32
9,CC(C)(C)c1cc(NC(=O)CN2CCCC(Cn3cncn3)C2)on1 (stereo unspecified),3.69
10,CCc1cccc(N2CCC(NC(=O)c3cc[nH]n3)CC2)c1,3.08
11,COCC(=O)N1CC(C(=O)NCC2CC2)C2(CCOCC2)C1 (stereo unspecified),-105
12,Cc1cc(=O)c(C(=O)N(C)Cc2ccc(Cl)c(F)c2)c[nH]1,9.39
13,Cc1cccc(Nc2cccc(C3CCCN(Cc4ncc[nH]4)C3)n2)n1 (stereo unspecified),-24.1
14,CCn1cc2c(n1)C(COC)CN(Cc1ccoc1)C2 (stereo unspecified),7.89
15,COc1ccc(C(=O)NC(CC(=O)O)c2cccs2)c(OC)c1 (stereo unspecified),-0.463
16,Cc1nn(C)c(Cl)c1C1CCCN1C(=O)c1cccn1C (stereo unspecified),-5.53
17,NCc1n[nH]c(=O)n1-c1cccc(Cl)c1Cl,-0.994
18,COc1ccccc1OCCc1cc(C2CCNC2)n[nH]1 (stereo unspecified),-17.1
19,c1cnc(NC2COC3(CCN(Cc4nccs4)CC3)C2)cn1 (stereo unspecified),-79.9
20,O=C1CN(C(=O)CC2C(=O)NCCN2CC2CCCCC2)CCN1 (stereo unspecified),-7.41
21,O=C(NCC1CCOC1)Nc1ccc(Oc2ccc(F)cc2)nc1 (stereo unspecified),-13.7

row,Compound,cytotoxicity at 10 µM [%]
1,O=C(CCN1C(=O)CCC1=O)Nc1cnn(-c2ccccc2Cl)c1,-9.56
2,O=C(NCC1CCCCC1)N1C[C@@H]2C[C@H](C(=O)N3CCOCC3)[C@H](C1)O2,-99.4
3,CC(=O)c1ccc(CNC(=O)c2c(C)cc(C)cc2C)nc1C,9.31
4,CCn1cnnc1CNC(=O)N1CCN(c2ccccc2Cl)CC1,-0.502
5,Cc1nc(C)c(C(=O)N2CCc3nc4sc(C)cc4c(=O)n3CC2)o1,-9.31
6,Cc1nc(CN(C)S(=O)(=O)c2ccccc2Br)no1,6.2
7,O=C(Cc1cccc(F)c1F)NC1COc2ccccc2C1=O (stereo unspecified),10.4
8,CCn1nc(C)c(CCNC(=O)C2CCCN(C(N)=O)C2)c1C (stereo unspecified),-11.2
9,O=C(NCc1ccccn1)Nc1ccc2[nH]nnc2c1,6.77
10,COCCNc1ncc(-c2cccc(OC)c2)c(-c2nccn2C)n1,7.49
11,CN(C)C(=O)N1CCn2nc(CNC(=O)CCc3ccccn3)cc2C1,-3.32
12,O=C(NCC(=O)N1CCCCC1)c1ccoc1,-6.07
13,Cc1cnc(CN(C)C2CCN(CC(=O)Nc3c(C)n[nH]c3C)C2)o1 (stereo unspecified),-6.38
14,CCCc1cc(C(=O)N(C)Cc2cnn(-c3cccc(OC)c3)c2)[nH]n1,-2.4
15,COCCOc1ncccc1NCc1nc2ccccc2n1C,5.95
16,CCOCC(=O)Nc1ccc(-n2ccc(C(N)=O)n2)cc1,-5.27
17,Cc1cnn(CC2CN(CCCS(=O)(=O)N(C)C)CCO2)c1 (stereo unspecified),-2.71
18,COc1cccc(OCc2cc(C(=O)NC[C@@H]3CCCN3)n[nH]2)c1,0.732
19,CCN(Cc1cccc(C(=O)Nc2ncc(C)s2)c1)[C@H]1COC[C@@H]1O,-2.61
20,OCc1cc2ccccc2nc1NCC1CC1,-46.2
21,O=C(Cn1ccc(=O)[nH]c1=O)NCc1cccnc1OCC(F)(F)F,-5.88

row,Compound,cytotoxicity at 10 µM [%]
1,CCN(CC)Cc1nc2c(o1)CN(C(=O)c1ccncc1F)C2,-109
2,CCc1c(C(=O)NC2CCS(=O)(=O)C2)cnn1-c1ccc(C)cc1 (stereo unspecified),-5.94
3,O=C(c1ccco1)N1CCOCC2(C1)CN(c1ccccn1)C(=O)CO2 (stereo unspecified),3.16
4,COCCN1CCC(CN(C)c2nc3c(s2)c(C)nn3C)CC1,0.992
5,Cc1nc(C)c(C)c(N2CCC3(CCN(C)C3)C2)n1 (stereo unspecified),-4.88
6,CCc1cnc(C)nc1NCc1cnc2c(c1)CCC2,8.83
7,CN(Cc1ccsc1)C(=O)c1cccc(F)c1,-2.45
8,COc1nn(C)cc1C(=O)NCC(=O)NCc1cccnc1,-6.32
9,Cc1nc(C(=O)Nc2cccnc2)c(C(C)C)s1,-2.36
10,O=C(COc1ccccc1)NCCNC(=O)c1scnc1Cl,-4.83
11,CNC(=O)C1CCCN(C(=O)c2cncs2)C1 (stereo unspecified),4.94
12,CC(NC(=O)NCC1(c2ccc(F)cc2)CCC1)c1nncn1C (stereo unspecified),-3.59
13,CC(C)c1n[nH]c(C2CN(C(=O)c3csnn3)CCO2)n1 (stereo unspecified),-4.89
14,Cc1ccc(C#N)c(N2CCCC(c3nccn3Cc3cscn3)C2)n1 (stereo unspecified),-1.9
15,O=C(COc1ccc(F)cc1)N1CCCSCC1CN1CCOCC1 (stereo unspecified),-0.0603
16,O=C(O)CCC(=O)N1CCN(CC2CC2)c2ncccc2C1,-101
17,CC[C@@H]1N(Cc2ccc(F)cc2)CCC[C@]12CCC(=O)N2C,9.42
18,CN(CC(=O)N1CCC(COc2ccccc2)CC1)c1cnccn1,-10.7
